In ChEMBL document CHEMBL5303300, “EUbOPEN Chemogenomics Library - Multiplex” (2023):
Several values for one entry are separate records, joined by “and”; a condition that tells them apart may be missing. Equal entries are not always repeated.

What was measured:
Assay type in all cases: toxicity, cell-based
[1] = tested on: HEK-293T; assay: Multiplex assay against HEK293T; settings: human, number of replicates 2
Outline: (§1)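 Hoechst33342, BioTracker Green Microtubule Cytoskeleton Dye, MitoTracker Red and Annexin V Alexa Fluor 680 were added to live cells at seeding, and imaging on a CQ1 microscope at 37°C and 5% CO2 followed compound addition. Gating by CellPathfinder machine learning separated cells into Hoechst high-intensity objects or normal cells, then normal cells into healthy, pyknosed or fragmented nuclei, then pyknosed cells into mitotic or apoptotic. Per cents of healthy-nucleus cells are reported for the tubulin, mitochondrial-mass and membrane-permeability phenotypes.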

[2] = tested on: Fibroblast; assay: Multiplex assay against human fibroblast; settings: number of replicates 2; outline: as §1
[3] = tested on: U2OS; assay: Multiplex assay against U2OS; settings: human, number of replicates 2; outline: as §1
[4] = 12 h, 1 µM, compound concentration 1 uM
[5] = 12 h, 10 µM, compound concentration 10 uM
[6] = 24 h, 1 µM, compound concentration 1 uM
[7] = 24 h, 10 µM, compound concentration 10 uM
[8] = 48 h, 1 µM, compound concentration 1 uM
[9] = 48 h, 10 µM, compound concentration 10 uM

## CN(C)C/C=C/C(=O)Nc1ccc(C(=O)N2CCCC(Nc3ncc(Cl)c(-c4c[nH]c5ccccc45)n3)C2)cc1 (centres undefined)
[1]; [4]
  Population Apoptotic (%): 55% and 71%
  Population Fragmented Nuclei (%): 6% and 2%
  Population Healthy Nuclei (%): 72% and 69%
  Population Hoechst High Intensity Objects (%): 14% and 16%
  Population Membrane Permeable-Phenotype (%): 3% and 1%
  Population Mitochondria Different-Phenotype (%): 63% and 58%
  Population Mitotic Cells (%): 44% and 28%
  Population Normal (%): 85% and 83%
  Population Pyknosed Nuclei (%): 20% and 28%
  Population Tubulin-Different-Phenotype (%): 83% and 79%
  Total Cell Count: 354 and 300
[1]; [5]
  Population Apoptotic (%): 69% and 84%
  Population Fragmented Nuclei (%): 5% and 11%
  Population Healthy Nuclei (%): 67% and 68%
  Population Hoechst High Intensity Objects (%): 29% and 21%
  Population Membrane Permeable-Phenotype (%): 5% and 2%
  Population Mitochondria Different-Phenotype (%): 63% and 70%
  Population Mitotic Cells (%): 30% and 15%
  Population Normal (%): 70% and 78%
  Population Pyknosed Nuclei (%): 26% and 20%
  Population Tubulin-Different-Phenotype (%): 88% and 85%
  Total Cell Count: 280 and 375
[1]; [6]
  Population Apoptotic (%): 73% and 75%
  Population Fragmented Nuclei (%): 6% and 5%
  Population Healthy Nuclei (%): 75% and 74%
  Population Hoechst High Intensity Objects (%): 17% and 19%
  Population Membrane Permeable-Phenotype (%): 2% and 0%
  Population Mitochondria Different-Phenotype (%): 68% and 60%
  Population Mitotic Cells (%): 26% and 25%
  Population Normal (%): 82% and 80%
  Population Pyknosed Nuclei (%): 17% and 20%
  Population Tubulin-Different-Phenotype (%): 80% and 68%
  Total Cell Count: 318 and 268
[1]; [7]
  Population Apoptotic (%): 89% and 91%
  Population Fragmented Nuclei (%): 7% and 10%
  Population Healthy Nuclei (%): 75% and 71%
  Population Hoechst High Intensity Objects (%): 28% and 25%
  Population Membrane Permeable-Phenotype (%): 5% and 2%
  Population Mitochondria Different-Phenotype (%): 78% and 79%
  Population Mitotic Cells (%): 10% and 8%
  Population Normal (%): 71% and 74%
  Population Pyknosed Nuclei (%): 17%
  Population Tubulin-Different-Phenotype (%): 88% and 86%
  Total Cell Count: 313 and 357
[1]; [8]
  Population Apoptotic (%): 85% and 78%
  Population Fragmented Nuclei (%): 9% and 4%
  Population Healthy Nuclei (%): 75% and 77%
  Population Hoechst High Intensity Objects (%): 22% and 15%
  Population Membrane Permeable-Phenotype (%): 0% and 1%
  Population Mitochondria Different-Phenotype (%): 76% and 69%
  Population Mitotic Cells (%): 14% and 21%
  Population Normal (%): 77% and 84%
  Population Pyknosed Nuclei (%): 15% and 17%
  Population Tubulin-Different-Phenotype (%): 81% and 77%
  Total Cell Count: 284 and 272
[1]; [9]
  Population Apoptotic (%): 75% and 83%
  Population Fragmented Nuclei (%): 8% and 17%
  Population Healthy Nuclei (%): 54%
  Population Hoechst High Intensity Objects (%): 24% and 26%
  Population Membrane Permeable-Phenotype (%): 1% and 5%
  Population Mitochondria Different-Phenotype (%): 75% and 70%
  Population Mitotic Cells (%): 25% and 16%
  Population Normal (%): 75% and 73%
  Population Pyknosed Nuclei (%): 36% and 28%
  Population Tubulin-Different-Phenotype (%): 83% and 82%
  Total Cell Count: 362 and 446
[2]; [4]
  Population Apoptotic (%): 40% and 56%
  Population Fragmented Nuclei (%): 10% and 12%
  Population Healthy Nuclei (%): 68% and 67%
  Population Hoechst High Intensity Objects (%): 0%
  Population Membrane Permeable-Phenotype (%): 3% and 5%
  Population Mitochondria Different-Phenotype (%): 0% and 2%
  Population Mitotic Cells (%): 59% and 43%
  Population Normal (%): 99% and 100%
  Population Pyknosed Nuclei (%): 21% and 20%
  Population Tubulin-Different-Phenotype (%): 11% and 13%
  Total Cell Count: 174 and 157
[2]; [5]
  Population Apoptotic (%): 63% and 53%
  Population Fragmented Nuclei (%): 10% and 20%
  Population Healthy Nuclei (%): 42% and 50%
  Population Hoechst High Intensity Objects (%): 0%
  Population Membrane Permeable-Phenotype (%): 0% and 9%
  Population Mitochondria Different-Phenotype (%): 21% and 24%
  Population Mitotic Cells (%): 36% and 46%
  Population Normal (%): 99%
  Population Pyknosed Nuclei (%): 46% and 29%
  Population Tubulin-Different-Phenotype (%): 78% and 70%
  Total Cell Count: 131 and 175
[2]; [6]
  Population Apoptotic (%): 76% and 71%
  Population Fragmented Nuclei (%): 17% and 12%
  Population Healthy Nuclei (%): 49% and 56%
  Population Hoechst High Intensity Objects (%): 0%
  Population Membrane Permeable-Phenotype (%): 10% and 8%
  Population Mitochondria Different-Phenotype (%): 2% and 1%
  Population Mitotic Cells (%): 23% and 28%
  Population Normal (%): 100%
  Population Pyknosed Nuclei (%): 33% and 31%
  Population Tubulin-Different-Phenotype (%): 18% and 19%
  Total Cell Count: 151 and 166
[2]; [7]
  Population Apoptotic (%): 78% and 64%
  Population Fragmented Nuclei (%): 8% and 14%
  Population Healthy Nuclei (%): 30% and 41%
  Population Hoechst High Intensity Objects (%): 1%
  Population Membrane Permeable-Phenotype (%): 2% and 8%
  Population Mitochondria Different-Phenotype (%): 43% and 36%
  Population Mitotic Cells (%): 21% and 35%
  Population Normal (%): 98%
  Population Pyknosed Nuclei (%): 61% and 43%
  Population Tubulin-Different-Phenotype (%): 72% and 71%
  Total Cell Count: 125 and 173
[2]; [8]
  Population Apoptotic (%): 79% and 85%
  Population Fragmented Nuclei (%): 11% and 14%
  Population Healthy Nuclei (%): 47% and 50%
  Population Hoechst High Intensity Objects (%): 0%
  Population Membrane Permeable-Phenotype (%): 19% and 17%
  Population Mitochondria Different-Phenotype (%): 1% and 5%
  Population Mitotic Cells (%): 20% and 14%
  Population Normal (%): 100% and 99%
  Population Pyknosed Nuclei (%): 41% and 35%
  Population Tubulin-Different-Phenotype (%): 27% and 20%
  Total Cell Count: 161 and 139
[2]; [9]
  Population Apoptotic (%): 92% and 87%
  Population Fragmented Nuclei (%): 11% and 14%
  Population Healthy Nuclei (%): 15% and 21%
  Population Hoechst High Intensity Objects (%): 0%
  Population Mitochondria Different-Phenotype (%): 22% and 28%
  Population Mitotic Cells (%): 7% and 12%
  Population Normal (%): 99%
  Population Pyknosed Nuclei (%): 73% and 63%
  Population Tubulin-Different-Phenotype (%): 83% and 74%
  Total Cell Count: 117 and 161
[3]; [4]
  Population Apoptotic (%): 28% and 47%
  Population Healthy Nuclei (%): 61% and 77%
  Population Hoechst High Intensity Objects (%): 0%
  Population Membrane Permeable-Phenotype (%): 7% and 3%
  Population Mitochondria Different-Phenotype (%): 3%
  Population Mitotic Cells (%): 71% and 52%
  Population Normal (%): 100%
  Population Pyknosed Nuclei (%): 16% and 15%
  Population Tubulin-Different-Phenotype (%): 88% and 93%
[3]; [5]
  Population Apoptotic (%): 66% and 86%
  Population Fragmented Nuclei (%): 20% and 10%
  Population Healthy Nuclei (%): 44% and 40%
  Population Hoechst High Intensity Objects (%): 0%
  Population Membrane Permeable-Phenotype (%): 0% and 22%
  Population Mitotic Cells (%): 33% and 13%
  Population Normal (%): 100% and 99%
  Population Pyknosed Nuclei (%): 36% and 48%
  Population Tubulin-Different-Phenotype (%): 81% and 57%
[3]; [6]
  Population Apoptotic (%): 70% and 76%
  Population Fragmented Nuclei (%): 19% and 8%
  Population Healthy Nuclei (%): 52% and 67%
  Population Hoechst High Intensity Objects (%): 0%
  Population Membrane Permeable-Phenotype (%): 10% and 3%
  Population Mitochondria Different-Phenotype (%): 0% and 1%
  Population Mitotic Cells (%): 30% and 23%
  Population Normal (%): 100%
  Population Pyknosed Nuclei (%): 27% and 23%
  Population Tubulin-Different-Phenotype (%): 89% and 95%
[3]; [7]
  Population Apoptotic (%): 93% and 80%
  Population Fragmented Nuclei (%): 8% and 17%
  Population Hoechst High Intensity Objects (%): 5% and 0%
  Population Membrane Permeable-Phenotype (%): 58% and 22%
  Population Normal (%): 94% and 100%
  Population Pyknosed Nuclei (%): 80% and 43%
  Population Tubulin-Different-Phenotype (%): 76% and 100%
[3]; [8]
  Population Apoptotic (%): 90% and 83%
  Population Fragmented Nuclei (%): 12% and 7%
  Population Healthy Nuclei (%): 74% and 75%
  Population Hoechst High Intensity Objects (%): 0%
  Population Membrane Permeable-Phenotype (%): 3% and 5%
  Population Mitochondria Different-Phenotype (%): 1% and 3%
  Population Mitotic Cells (%): 10% and 16%
  Population Normal (%): 100%
  Population Pyknosed Nuclei (%): 13% and 16%
  Population Tubulin-Different-Phenotype (%): 98% and 97%
[3]; [9]
  Population Apoptotic (%): 92% and 69%
  Population Healthy Nuclei (%): 13% and 20%
  Population Hoechst High Intensity Objects (%): 1% and 0%
  Population Membrane Permeable-Phenotype (%): 91% and 40%
  Population Mitochondria Different-Phenotype (%): 83% and 60%
  Population Normal (%): 98% and 100%
  Population Pyknosed Nuclei (%): 79% and 52%
  Population Tubulin-Different-Phenotype (%): 100%
